Laboratory results: publication PMC5495021 (Leukemia & lymphoma, 2015)
Entries after “also recorded” stand apart in the source; their conditions may differ. Read-outs that look alike come from different tables or passages of the source.

Columns and labels:
Tie2 = conditions: preclinical; cited from earlier work
[1] = tested on: vascular endothelial growth factor receptor type 1 (VEGFR1); conditions: preclinical; cited from earlier work
CYP2D6 = CYP2D6 (Homo sapiens, UniProt P10635); test: Contribution of CYP enzymes to metabolism; type: in vitro ADME
BCR-Abl kinase = conditions: preclinical; cited from earlier work
Src kinase family = conditions: preclinical; cited from earlier work
[2] = tested on: leukemic progenitor cells from 29 patients with AML; conditions: including poor-prognosis chromosome abnormalities; cited from earlier work
[3] = tested on: epidermal growth factor receptor (EGFR); conditions: preclinical; cited from earlier work
[4] = tested on: fibroblast growth factor receptor (FGFR); conditions: preclinical; cited from earlier work
[5] = tested on: vascular endothelial growth factor receptor type 2 (VEGFR2); conditions: preclinical; cited from earlier work
[6] = preclinical toxicology studies; cited from earlier work
[7] = human, in vivo
[8] = tested on: acute and chronic myeloid leukemic cells; conditions: inhibition of proliferation and induction of apoptosis; cited from earlier work
[9] = Plasma pharmacokinetics of SAR103168 in phase I patients; type: in vivo, human
xenograft models = conditions: cited from earlier work
[10] = tested on: refractory/relapsed acute leukemias or high-risk myelodysplastic syndromes; test: Anti-leukemic efficacy; type: in vivo, human
How it was run: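 Adults with refractory/relapsed acute leukemia, accelerated/blast-phase CML, or high-risk MDS received IV infusion daily for 5 days per course, starting at 1.2 mg/m2/day with dose escalation. Response was graded by IWG criteria (acute leukemia/MDS) or European LeukemiaNet definitions (CML). Marrow aspirate/biopsy at baseline, course 2 Day 11–14, every 2 courses, and end of study. Descriptive statistics.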

[11] = cited from earlier work
human AML leukemic cells = conditions: animals implanted with human AML leukemic cells; cited from earlier work
[12] = tested on: platelet-derived growth factor receptor (PDGFR); conditions: preclinical; cited from earlier work
Protein binding = type: in vitro ADME, human; conditions: no saturation over a clinically relevant concentration range
[13] = Safety / adverse events and DLT in phase I dose escalation study
[14] = mice at active doses (16.7 mg/kg IV or 2 × 40 mg/kg PO)

Sequence of CYP2D6 (P10635 whole entry): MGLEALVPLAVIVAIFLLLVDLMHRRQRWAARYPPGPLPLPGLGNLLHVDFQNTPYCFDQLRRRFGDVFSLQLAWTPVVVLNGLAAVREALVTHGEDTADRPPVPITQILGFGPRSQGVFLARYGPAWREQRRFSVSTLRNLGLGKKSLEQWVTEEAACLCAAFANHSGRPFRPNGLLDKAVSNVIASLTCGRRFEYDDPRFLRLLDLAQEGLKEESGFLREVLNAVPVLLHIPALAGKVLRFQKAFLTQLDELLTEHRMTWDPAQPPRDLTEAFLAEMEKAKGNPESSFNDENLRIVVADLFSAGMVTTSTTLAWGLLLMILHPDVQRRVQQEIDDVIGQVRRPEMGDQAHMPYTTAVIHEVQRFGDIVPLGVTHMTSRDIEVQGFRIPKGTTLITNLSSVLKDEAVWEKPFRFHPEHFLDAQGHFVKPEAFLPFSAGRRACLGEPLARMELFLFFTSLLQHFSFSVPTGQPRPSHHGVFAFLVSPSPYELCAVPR

For `CC(C)(C)NC(=O)Nc1nc2nc(Nc3ccc4nsnc4c3)ncc2cc1-c1c(Cl)cccc1Cl` [SAR103168, 1-[2-(2,1,3-benzothiadiazol-5-ylamino)-6-(2,6-dicholophenyl)-pyridol[2,3-d]pyrimidin-7-yl]-3′-tert-butylurea], the “activity against Tie2” value (Tie2) is listed as “Nanomolar activity”, the “activity against VEGFR1” value [1] is listed as “Nanomolar activity” and the “contribution of CYP2D6 to the compound's metabolism” value (CYP2D6) is listed as ~ 20%. For the same molecule, the “activity against the BCR-Abl kinase” value (BCR-Abl kinase) was “Nanomolar activity”, the “activity against the Src kinase family” value (Src kinase family) was “Nanomolar activity” and the “AML patient samples sensitive to the agent” value [2] was “over 85%”. The “activity against EGFR” value [3] was “Nanomolar activity”, the “activity against FGFR” value [4] was “Nanomolar activity” and the “activity against VEGFR2” value [5] was “Nanomolar activity”. The toxicity profile [6] was “favorable toxicity profile”, the “maximum tolerated dose (MTD)” value [7] was “prior to reaching the MTD” and the “IC50 of anti-leukemic effects” value [8] was “nanomolar”. For the same molecule, the “time by which mean plasma concentrations were below the limit of detection” value ([9]; all dose groups) was no more than 24 h, the tlast ([9]; generally, over the dose range 1.2 to 14.4 mg/m2) was no more than 7 h and the “accumulation in exposures (Cmax or AUClast) upon multiple daily dosings” value ([9]; human, in vivo) was “limited accumulation”. The “patient exposure (AUC)” value ([9]; human, in vivo, 14.4 mg/m2) was ~ 1000 ng/h/mL, the “patient exposure (Cmax)” value ([9]; human, in vivo, 14.4 mg/m2) was ~ 500 ng/mL and the “active dose in various tumor models” value (xenograft models; IV, in mice) was 16.7 mg/kg. For the same molecule, the “putative, partially active dose level” value (xenograft models; based on the preclinical data, human-equivalent of 10 mg/kg in mouse) was ~ 30 mg/m^2, the “putative, partially active dose level” value (xenograft models; in mouse, preclinical data) was 10 mg/kg and the “transient decrease in peripheral blasts” value ([10]; efficacy population) was “One patient”. The clinical benefit ([10]; within the tested dose range) was “did not demonstrate a clear clinical benefit”, the “AUCs achieved in animal models” value [11, 14] was no less than 16000 ng/h/mL and the “Cmax achieved in animal models” value [11, 14] was no less than 3600 ng/mL. The “exposures (AUCs) which demonstrated in vivo activity in xenograft models” value ([11]; xenograft models) was 16000 ng/h/mL, the “effect of administration on tumors” value (human AML leukemic cells) was “tumor regression” and the “activity against PDGFR” value [12] was “Nanomolar activity”. The Human protein binding (Protein binding) was greater than 99.3%, the “discontinuation of study treatment due to adverse events” value ([13]; 29 treated patients) was 10.3% and the “SAE Preferred Term” value ([13]; planned dose level 1.2 mg/m^2, Relationship to Study Drug: No) was “Multi-organ failure; also recorded: Bacteremia; also recorded: Pneumonia fungal; also recorded: Febrile neutropenia”. For the same molecule, the “SAE Preferred Term” value ([13]; planned dose level 1.2 mg/m^2, Relationship to Study Drug: Yes) was “Echocardiogram abnormal”, the “SAE Preferred Term” value ([13]; planned dose level 1.7 mg/m^2, Relationship to Study Drug: No) was “Deep vein thrombosis; also recorded: Febrile neutropenia; also recorded: Staphylococcal sepsis; also recorded: Disease progression; also recorded: Pulmonary embolism” and the “SAE Preferred Term” value ([13]; planned dose level 2.4 mg/m^2, Relationship to Study Drug: No) was “Perirectal abscess; also recorded: Febrile neutropenia; also recorded: Anemia; also recorded: Disease progression; also recorded: Septic shock”. The “SAE Preferred Term” value ([13]; planned dose level 4.8 mg/m^2, Relationship to Study Drug: No) was “Bone pain; also recorded: Febrile neutropenia; also recorded: Disease progression”, the “SAE Preferred Term” value ([13]; planned dose level 9.6 mg/m^2, Relationship to Study Drug: No) was “Pneumonia; also recorded: Bacteremia; also recorded: Asthenia” and the “SAE Preferred Term” value ([13]; planned dose level 14.4 mg/m^2, Relationship to Study Drug: No) was “Disease progression; also recorded: Sinusitis fungal; also recorded: Sepsis”.
